Publication PMC3165084 (Leukemia, 2011)
Where “and” joins values, the source holds several entries; their conditions need not be identical. Equal entries are not always repeated. Marks after values point to notes of the source that are not given here.

What was measured:
Format in all cases: in vivo, human
[1] = system: patients with acute myeloid leukemia (AML); test: Phase 1 dose escalation, week-on week-off oral tipifarnib: toxicity, DLT and MTD
Summary of the method: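 Adult patients with AML (M3 excluded) received oral test compound twice daily on days 1–7 and 15–21 of 28-day cycles in 3+3 cohorts. AEs were graded by NCI CTCAE v3.0 from clinic review and patient diaries. DLT was any possibly drug-related […] nonhematologic toxicity (excluding palliated GI events and corrected electrolytes), or non-reversible grade 4 hematologic toxicity without blasts. MTD was ≤1 of 6 with DLT in cycle 1.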

[2] = system: acute myeloid leukemia (AML); test: Phase 1 dose escalation: clinical response
Summary of the method: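 Bone marrow aspiration and biopsy were done within two weeks before therapy and repeated on days 26–28 of each 28-day cycle. Blood counts were taken at least weekly. Response was scored by International Working Group criteria. Intra-patient escalation was allowed if no CR after cycle 1. Patients without PR or clinical improvement after 6 cycles were deemed treatment failures.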

[3] = Plasma pharmacokinetics of tipifarnib, LCMS/MS, non-compartmental analysis
[4] = 1200 mg bid, Subsequent courses
[5] = AUC12h Day 5 / AUC12h Day 1, 1400 mg bid
[6] = Day 1, 1200 mg, plasma, individual subjects 4-10
[7] = Day 1, 1400 mg, plasma, individual subjects 1-3

## Cn1cncc1[C@@](N)(c1ccc(Cl)cc1)c1ccc2c(c1)c(-c1cccc(Cl)c1)cc(=O)n2C [tipifarnib, Tipifarnib]
[1]; 400 mg bid
  # DLTs: 1
  DLT descriptions: hepatic
[1]; 1200 mg bid
  # DLTs: 1
  DLT descriptions: renal
[1]; 1200 mg bid, Course 1
  ALT, SGPT toxicity, Grade 2: 2
  Anorexia, Grade 2: 2
  Bilirubin toxicity, Grade 2: 2
  Creatinine toxicity, Grade 2: 2
  Creatinine toxicity, Grade 3: 1
  Dehydration, Grade 2: 1
  Fatigue, Grade 2: 3
  Hypoalbuminemia, Grade 2: 2
  Nausea, Grade 2: 1
  Nausea, Grade 3: 1
  Rash / desquamination, Grade 2: 1
  Vomiting, Grade 2: 2
[1]; [4]
  ALT, SGPT toxicity, Grade 3: 1
  AST, SGOT toxicity, Grade 2: 1
  Anorexia, Grade 2: 1
  Ataxia, Grade 3: 1
  Bilirubin toxicity, Grade 2: 1
  Constipation, Grade 2: 1
  Creatinine toxicity, Grade 2: 3
  Fatigue, Grade 3: 2
  Febrile neutropenia, Grade 3: 1
  Hyperglycemia, Grade 2: 2
  Hypoalbuminemia, Grade 2: 2
  Nausea, Grade 2: 2
  Restless leg syndrome, Grade 2: 1
  Syncope (fainting), Grade 3: 1
  Vomiting, Grade 2: 2
  Weight loss, Grade 2: 1
[1]; 1400 mg bid
  # DLTs: 2
  DLT descriptions: renal
[1]; 1600 mg bid
  # DLTs: 2 ^*
  DLT descriptions: hepatic, renal ^*
[1]; oral twice daily, days 1–7 and 15–21 of each 28-day cycle, first-cycle DLT
  maximum tolerated dose (MTD): 1200 mg bid
[2]; 800 mg bid
  Responses: 1 CMML patient cleared leukemic blasts
[2]; 800 mg bid, one patient, over 3 cycles
  marrow blasts, change: from 36% to 10%
[2]; 1000 mg bid
  Responses: 1 CR went to transplant
[2]; 1200 mg bid
  Responses: 2 CRs, 1 marrow response (from 50%-7% blasts)
[2]; 1200 mg bid, individual CR patients
  duration of CR: one month
[2]; 1400 mg bid
  Responses: minor responses
[2]; 1400 mg bid, two patients
  decrease of bone marrow blasts: ≥ 50%
[2]; all dose levels, 44 patients, 1000 mg and 1200 mg bid
  complete remissions (CR) seen: 3
[2]; expansion group, 7 patients at MTD 1200 mg bid
  complete responses in expansion group: no complete responses
[2]; lower dose levels (below 1000 mg bid)
  formal responses: No formal responses
[3]; AUC12h Day 5 / AUC12h Day 1, 1200 mg bid
  Accumulation Index, median: 1.2 and 1.23
[3]; AUC12h Day 5 / AUC12h Day 1, 1200 mg bid, individual subjects 4-10
  Accumulation Index: 1.23 and 0.91 and 2.40 and 1.55
[3]; [5]
  Accumulation Index, high: 1.37
  Accumulation Index, low: 0.97
  Accumulation Index, median: 1.17
[3]; AUC12h Day 5 / AUC12h Day 1, 1400 mg bid, individual subjects 1-3
  Accumulation Index: 1.37 and 0.97
[3]; Day 1, 1200 mg, plasma
  Cmin, high: 402 ng/mL
  Cmin, low: 82 ng/mL
  Cmin, median: 166 ng/mL
[3]; [6]
  AUC12h: 3905 ng·h/mL
  Cmax: 804 ng/mL and 1180 ng/mL and 479 ng/mL and 2300 ng/mL
  Cmin: 132 ng/mL and 339 ng/mL and 166 ng/mL and 82 ng/mL and 402 ng/mL
  Tmax: 3.0 h
[3]; Day 1, 1400 mg, plasma
  Cmin, low: 145 ng/mL
  Cmin, median: 237 ng/mL
[3]; [7]
  Cmin: 329 ng/mL and 145 ng/mL
  Tmax: 3.2 h
[3]; Day 5, 1200 mg bid, plasma, individual subjects 4-10
  AUC12h: 4815 ng·h/mL and 7001 ng·h/mL and 7787 ng·h/mL and 9221 ng·h/mL
